ChEMBL document CHEMBL1134641, “Progress toward the development of a safe and effective agent for treating reentrant cardiac arrhythmias: synthesis and evaluation of ibutilide analogues with enhanced metabolic stability and diminished proarrhythmic potential” (2001)
Several values for one entry are separate records, joined by “and”; a condition that tells them apart may be missing. Equal values may be shown once.

Experiments:
Canis familiaris [1] = assay: Number of canine in which arrhythmias could not be induced at an single intravenous dose of 2.4 uM/kg; type: functional, Canis lupus familiaris
How it was run: (§1)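 Male mongrel dogs (16-22 kg) with LAD ligated in two stages, studied 24 h later. Programmed electrical stimulation at baseline and 15 min after each iv dose in saline (cumulative 0.24, 0.72, 2.4 µmol/kg). Saline controls then received a single 2.4 µmol/kg iv dose. Responses scored as NI (≤15 beats), NSVT (>15 beats, ends within 30 s), SVT (>30 s, needing pacing or cardioversion) or VF. A positive response was repeated.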

Canis familiaris [2] = species: Canis familiaris; assay: Atrial effective refractory period (AERP) measured in canine just after inducing atrial flutter (AFL) termination by the compound; type: functional, Canis lupus familiaris, Heart
Canis familiaris [3] = species: Canis familiaris; assay: QT interval measured in canine just after inducing atrial flutter (AFL) termination by the compound; type: functional, Canis lupus familiaris, Heart
How it was run: (§2)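 Conscious, sling-restrained dogs with chronically implanted electrodes, studied after 2 weeks of recovery. Sustained AFL (>5 min) induced. Compound in saline given iv every 5 min to cumulative 0.024-12.0 µmol/kg. At AFL termination, HR, QT (paced cycle length 300 ms), AERP and VERP measured. Measurements then taken 3 min after each further dose. Significance p≤0.05 vs baseline.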

Canis familiaris [4] = assay: Atrial effective refractory period (AERP) measured in canine just after inducing atrial flutter (AFL) termination by the compound at a dose of 12.0 uM/kg; type: functional, Canis lupus familiaris, Heart
Canis familiaris [5] = assay: Idioventricular heart rate (IVR) measured in canine 24-h Infarction model at a single intravenous dose of 2.4 uM/kg; type: functional, Canis lupus familiaris
How it was run: (§3)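 Male mongrel dogs (16-22 kg) with LAD permanently ligated in two stages; studied 24 h later. […] given IV in sequential doses to cumulative 0.24, 0.72, 2.4 µmol/kg. Saline controls (n=8) received vehicle, then a single IV 2.4 µmol/kg dose at the end. Measurements taken at baseline and 15 min after each dose. Means ± SEM, paired t-test, p ≤ 0.05.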

Canis familiaris [6] = assay: Ventricular effective refractory (VEPR) period measured in canine 24-h Infarction model at a single intravenous dose of 2.4 uM/kg; type: functional, Canis lupus familiaris, Heart
How it was run: (§4)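 Dogs 24 h after two-stage LAD ligation. Compound in saline given iv in sequential doses (cumulative 0.24, 0.72, 2.4 µmol/kg); saline controls then given a single 2.4 µmol/kg iv dose. HR, IVR, BP, QT, spontaneous arrhythmias/min, ERPs and MAPD90 measured at baseline and 15 min after each dose. Means ± SEM, paired t-test, p≤0.05.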

Canis familiaris [7] = assay: Atrial effective refractory period (AEPR) measured in canine 24-h Infarction model at an cumulative intravenous dose of 2.4 uM/kg; type: functional, Canis lupus familiaris, Cardiac atrium; how it was run: as §3
Canis familiaris [8] = assay: Spontaneous arrhythmias measured in canine 24-h Infarction model at an cumulative intravenous dose of 0.72 uM/kg; type: functional, Canis lupus familiaris; how it was run: as §4
Canis familiaris [9] = assay: Number of canine in which arrhythmias could not be induced at an cumulative intravenous dose of 0.72 uM/kg; type: functional, Canis lupus familiaris; how it was run: as §1
Canis familiaris [10] = assay: Ventricular effective refractory period ([…]) measured in canine just after inducing atrial flutter (AFL) termination by the compound at a dose of 12.0 uM/kg; type: functional, Canis lupus familiaris, Heart
How it was run: (§5)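 Conscious dogs, loosely restrained in a sling, with exteriorized electrode leads, studied 2 weeks after instrumentation. AFL was induced and counted as sustained if it lasted 5 min. Compound in saline given intravenously every 5 min to cumulative 0.024-12.0 µmol/kg. VERP was measured at AFL termination and 3 min after each dose. Results are means ± SEM versus baseline, p ≤ 0.05.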

Canis familiaris [11] = assay: Blood pressure measured in canine 24-h Infarction model at a single intravenous dose of 2.4 uM/kg; type: functional, Canis lupus familiaris; how it was run: as §3
Canis familiaris [12] = assay: Ventricular effective refractory period ([…]) measured in canine just after inducing atrial flutter (AFL) termination by the compound at a dose of 2.4 uM/kg; type: functional, Canis lupus familiaris, Heart; how it was run: as §5
Canis familiaris [13] = assay: Spontaneous arrhythmias measured in canine 24-h Infarction model at an cumulative intravenous dose of 2.4 uM/kg; type: functional, Canis lupus familiaris; how it was run: as §4
Canis familiaris [14] = assay: Number of canine in which ventricular fibrillation (VF) was observed in PES-induced arrhythmias at an single intravenous dose of 2.4 uM/kg; type: functional, Canis lupus familiaris, Cardiac ventricle; how it was run: as §1
Canis familiaris [15] = assay: Atrial effective refractory period (AERP) measured in canine just after inducing atrial flutter (AFL) termination by the compound at a dose of 4.8 uM/kg; type: functional, Canis lupus familiaris, Heart
Canis familiaris [16] = assay: Heart rate measured in canine 24-h Infarction model at an cumulative intravenous dose of 0.72 uM/kg; type: functional, Canis lupus familiaris; how it was run: as §3
Canis familiaris [17] = assay: Ventricular effective refractory (VEPR) period measured in canine 24-h Infarction model at an cumulative intravenous dose of 0.72 uM/kg; type: functional, Canis lupus familiaris, Heart
How it was run: (§6)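 Male mongrel dogs (16-22 kg) with LAD permanently ligated in two stages, studied 24 h after ligation. Compound given in saline (6.0 µmol/mL) as sequential intravenous doses to reach cumulative 0.24, 0.72 and 2.4 µmol/kg. VERP and other measurements taken at baseline and 15 min after each dose. Saline-dosed dogs served as controls. Results are means ± SEM, paired t-test, p ≤ 0.05.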

Canis familiaris [18] = assay: Ventricular effective refractory period ([…]) measured in canine just after inducing atrial flutter (AFL) termination by the compound at a dose of 0.6 umol/kg; type: functional, Canis lupus familiaris, Heart; how it was run: as §5
Canis familiaris [19] = assay: Ventricular effective refractory period ([…]) measured in canine just after inducing atrial flutter (AFL) termination by the compound at a dose of 7.2 uM/kg; type: functional, Canis lupus familiaris, Heart; how it was run: as §5
Canis familiaris [20] = assay: QT interval measured in canine just after inducing atrial flutter (AFL) termination by the compound at a dose of 1.2 uM/kg; type: functional, Canis lupus familiaris, Heart; how it was run: as §2
Canis familiaris [21] = assay: Heart Rate measured in canine just after inducing atrial flutter (AFL) termination by the compound at a dose of 0.6 umol/kg; type: functional, Canis lupus familiaris
Canis familiaris [22] = assay: Ventricular effective refractory (VEPR) period measured in canine 24-h Infarction model at an cumulative intravenous dose of 0.24 uM/kg; type: functional, Canis lupus familiaris, Heart; how it was run: as §6

Work on `CCN(CCCCCC(C)(C)F)CCC[C@H](O)c1ccc(NS(C)(=O)=O)cc1.O=C(O)/C=C/C(=O)O` yielded a No. of canine (Canis familiaris [1]) of 7, an AERP (Canis familiaris [2]) of 149 ms and a QT interval (Canis familiaris [3]) of 202 ms. The AERP (Canis familiaris [4]) was 164 ms, the IVR (Canis familiaris [5]) was 111 beats min-1 and the VERP (Canis familiaris [6]) was 180 ms. The AERP (Canis familiaris [7]) was 194 ms, the PVCs (Canis familiaris [8]) was 68 number min-1 and 57 number min-1 and the No. of canine (Canis familiaris [9]) was 9. It also gave a VERP (Canis familiaris [10]) of 137 ms, a BP (Canis familiaris [11]) of 111 mmHg and a VERP (Canis familiaris [12]) of 143 ms. It also gave a PVCs (Canis familiaris [13]) of 73 number min-1, a No. of canine (Canis familiaris [14]) of 0 and an AERP (Canis familiaris [15]) of 166 ms. The HR (Canis familiaris [16]) was 146 beats min-1, the VERP (Canis familiaris [17]) was 170 ms and the VERP (Canis familiaris [18]) was 141 ms. The VERP (Canis familiaris [19]) was 140 ms, the QT interval (Canis familiaris [20]) was 212 ms and the HR (Canis familiaris [21]) was 111 beats min-1. It also gave a VERP (Canis familiaris [22]) of 162 ms.
